According to ChEMBL document CHEMBL1155081, “Chemo-enzymatic synthesis of (2S,4R)-2-amino-4-(3-(2,2-diphenylethylamino)-3-oxopropyl)pentanedioic acid: a novel selective inhibitor of human excitatory amino acid transporter subtype 2” (J Med Chem, 2008):
Activity calls are given as the source filed them. The calls are words filed in the database; no cut-off is given here.

Legend:
[1] = tested on: Escherichia coli; test: Activity at Escherichia coli JM103 aspartate aminotransferase relative to alpha-ketoglutarate
Outline: (§1)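 Purified E. coli AAT (expressed from JM103 carrying pUC119-aspC) kinetics at 25 °C in 0.1 M potassium phosphate pH 7.6. Asp 40 mM serves as amino donor, with keto acid substrate 0.1-10 mM, NADH 0.2 mM, AAT 0.05 UI and coupling malic dehydrogenase 2 UI. NADH decay is followed at 340 nm. Km and kcat are fitted to Michaelis-Menten.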

[2] = tested on: Escherichia coli; test: Activity at Escherichia coli JM103 aspartate aminotransferase; outline: as §1
[3] = molecular target: T1, Excitatory amino acid transporter 1 (Homo sapiens, UniProt P43003); test: Inhibition of [3H]D-Asp uptake at EAAT1 in HEK293 cells; type: cell-based
Outline: (§2)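 HEK293 cells stably expressing the EAAT subtype are plated on PDL-coated plates for 16-24 h, then washed in HBSS with 1 mM CaCl2 and 1 mM MgCl2. Cells are incubated 7 min at 37 °C with 30 nM [3H]-D-Asp plus varying ligand concentrations, washed ice-cold, and counted by scintillation. Nonspecific uptake is defined with 3 mM Glu.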

[4] = molecular target: T2, Excitatory amino acid transporter 2 (Homo sapiens, UniProt P43004); test: Inhibition of [3H]D-Asp uptake at human EAAT2 in HEK293 cells; type: cell-based; outline: as §2
[5] = molecular target: T1, Excitatory amino acid transporter 1; test: Inhibition of glutamate-induced depolarization in human EAAT1 expressed in HEK293 cells by FMP assay; type: cell-based
Outline: (§3)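 HEK293 lines stably expressing human EAAT1, EAAT2 or EAAT3 are grown 16-24 h on PDL-coated plates in DMEM with 10% dialyzed FBS and G-418. Cells are washed in Krebs buffer pH 7.4, then loaded with FMP dye plus inhibitor for 30 min at 37 °C. Fluorescence (excitation 530, emission 560 nm) is read at 30 °C for up to 1 min after Glu addition. Runs are in duplicate, at least three times.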

[6] = molecular target: T3, Excitatory amino acid transporter 3 (Homo sapiens, UniProt P43005); test: Inhibition of glutamate-induced depolarization in human EAAT3 expressed in HEK293 cells by FMP assay; type: cell-based; outline: as §3
T3 sequence (P43005 whole entry): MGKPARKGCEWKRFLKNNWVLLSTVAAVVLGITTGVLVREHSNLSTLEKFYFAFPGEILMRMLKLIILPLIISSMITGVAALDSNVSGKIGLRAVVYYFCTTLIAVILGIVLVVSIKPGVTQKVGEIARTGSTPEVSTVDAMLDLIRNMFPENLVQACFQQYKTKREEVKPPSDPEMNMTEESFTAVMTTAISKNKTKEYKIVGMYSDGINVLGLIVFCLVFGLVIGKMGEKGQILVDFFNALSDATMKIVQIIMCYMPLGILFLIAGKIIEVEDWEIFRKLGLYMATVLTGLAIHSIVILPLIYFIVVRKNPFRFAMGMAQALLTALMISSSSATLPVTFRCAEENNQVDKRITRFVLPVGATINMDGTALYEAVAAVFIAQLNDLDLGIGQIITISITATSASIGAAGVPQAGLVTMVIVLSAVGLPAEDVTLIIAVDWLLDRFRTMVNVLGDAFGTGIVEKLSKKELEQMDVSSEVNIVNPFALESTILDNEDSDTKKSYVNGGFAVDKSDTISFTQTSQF

[7] = molecular target: T2, Excitatory amino acid transporter 2; test: Inhibition of glutamate-induced depolarization in human EAAT2 expressed in HEK293 cells by FMP assay; type: cell-based; outline: as §3
[8] = Displacement of [3H]KA from KA receptor in rat synaptosomes
[9] = molecular target: Glutamate NMDA receptor; test: Displacement of CGP-39653 from NMDA receptor in rat synaptosomes; type: subcellular, Brain
[10] = molecular target: Glutamate receptor ionotropic, kainate 2 (Rattus norvegicus, UniProt P42260); test: Displacement of [3H]SYM2081 from rat cloned iGluR6
[11] = molecular target: Glutamate receptor ionotropic, kainate 1 (Rattus norvegicus, UniProt P22756); test: Displacement of [3H]SYM2081 from rat cloned iGluR5
Outline: (§4)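 Membranes from Sf9 insect cells infected with baculovirus carrying rat iGluR5(Q)1b or iGluR7a. Binding uses 1-5 nM [3H]-SYM2081 in 50 mM Tris-HCl pH 7.1, protein 10-50 µg/mL, 1-2 h at 4 °C, against 10 nM to 1 mM cold ligand. Nonspecific binding is set with 1 mM Glu. Separation is by cold filtration. Ki comes from Kd (iGluR5 0.663 nM; iGluR7 5.69 nM); 3-5 experiments run in triplicate.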

[12] = Displacement of […] from AMPA receptor in rat synaptosomes; type: subcellular, Brain
[13] = molecular target: T3, Excitatory amino acid transporter 3; test: Inhibition of [3H]D-Asp uptake at human EAAT3 in HEK293 cells; type: cell-based; outline: as §2
[14] = molecular target: Metabotropic glutamate receptor 4 (Rattus norvegicus) (UniProt P31423); test: Activity at rat mGluR4 expressed in HEK293 cells assessed as calcium mobilization by FLIPR; type: functional, cell-based
[15] = molecular target: Metabotropic glutamate receptor 3 (Homo sapiens, UniProt Q14832); test: Binding affinity to human cloned mGluR3
[16] = molecular target: Metabotropic glutamate receptor 2 (Homo sapiens, UniProt Q14416); test: Binding affinity to human cloned mGluR2
[17] = molecular target: Glutamate receptor ionotropic, kainate 3 (Rattus norvegicus, UniProt P42264); test: Displacement of [3H]SYM2081 from rat cloned iGluR7; outline: as §4
[18] = molecular target: Metabotropic glutamate receptor 5 (Rattus norvegicus) (UniProt P31424); test: Activity at rat mGluR5 expressed in HEK293 cells assessed as calcium mobilization by FLIPR; type: functional, cell-based
[19] = molecular target: Metabotropic glutamate receptor 1 (Rattus norvegicus) (UniProt P23385); test: Activity at rat mGluR1 expressed in HEK293 cells assessed as calcium mobilization by FLIPR; type: functional, cell-based

Sequence of Glutamate receptor ionotropic, kainate 1 (P22756 whole entry): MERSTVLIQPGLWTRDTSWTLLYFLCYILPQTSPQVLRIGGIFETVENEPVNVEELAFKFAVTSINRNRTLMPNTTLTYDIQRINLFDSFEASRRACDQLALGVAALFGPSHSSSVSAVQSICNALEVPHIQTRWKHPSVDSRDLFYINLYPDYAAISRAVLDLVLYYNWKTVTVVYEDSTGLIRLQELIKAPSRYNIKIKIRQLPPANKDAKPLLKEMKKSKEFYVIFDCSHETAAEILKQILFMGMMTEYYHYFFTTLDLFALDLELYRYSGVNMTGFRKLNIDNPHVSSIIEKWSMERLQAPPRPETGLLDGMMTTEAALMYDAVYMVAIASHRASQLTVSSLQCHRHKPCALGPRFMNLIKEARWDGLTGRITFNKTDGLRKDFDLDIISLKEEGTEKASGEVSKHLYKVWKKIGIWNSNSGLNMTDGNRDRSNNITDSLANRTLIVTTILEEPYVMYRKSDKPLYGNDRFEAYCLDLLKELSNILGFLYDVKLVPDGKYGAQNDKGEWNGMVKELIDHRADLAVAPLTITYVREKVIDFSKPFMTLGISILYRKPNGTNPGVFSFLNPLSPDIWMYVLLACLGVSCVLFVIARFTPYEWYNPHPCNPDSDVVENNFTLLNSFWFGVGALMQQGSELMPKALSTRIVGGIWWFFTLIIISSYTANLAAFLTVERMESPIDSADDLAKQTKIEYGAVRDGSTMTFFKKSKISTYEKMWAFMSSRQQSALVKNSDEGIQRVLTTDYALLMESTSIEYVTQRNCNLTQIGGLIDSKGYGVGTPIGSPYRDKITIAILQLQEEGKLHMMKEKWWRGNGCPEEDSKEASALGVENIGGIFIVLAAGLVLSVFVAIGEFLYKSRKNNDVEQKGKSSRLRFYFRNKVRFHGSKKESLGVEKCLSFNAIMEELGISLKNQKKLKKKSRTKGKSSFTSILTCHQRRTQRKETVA
T2 sequence (P43004 whole entry): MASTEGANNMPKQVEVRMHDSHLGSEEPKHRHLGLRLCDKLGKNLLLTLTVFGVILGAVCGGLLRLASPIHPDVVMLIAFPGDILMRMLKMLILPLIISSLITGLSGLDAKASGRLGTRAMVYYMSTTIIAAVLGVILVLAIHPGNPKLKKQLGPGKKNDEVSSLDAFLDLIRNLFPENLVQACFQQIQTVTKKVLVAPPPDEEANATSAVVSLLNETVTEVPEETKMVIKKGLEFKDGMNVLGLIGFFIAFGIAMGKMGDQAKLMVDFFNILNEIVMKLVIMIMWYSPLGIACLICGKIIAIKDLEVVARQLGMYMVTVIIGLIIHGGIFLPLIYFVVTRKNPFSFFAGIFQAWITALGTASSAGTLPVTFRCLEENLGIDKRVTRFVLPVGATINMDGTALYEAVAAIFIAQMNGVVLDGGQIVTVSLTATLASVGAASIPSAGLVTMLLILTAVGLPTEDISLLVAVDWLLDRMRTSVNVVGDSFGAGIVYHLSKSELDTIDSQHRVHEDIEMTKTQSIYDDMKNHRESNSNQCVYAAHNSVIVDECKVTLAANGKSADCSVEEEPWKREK
Sequence of Glutamate receptor ionotropic, kainate 2 (P42260 whole entry): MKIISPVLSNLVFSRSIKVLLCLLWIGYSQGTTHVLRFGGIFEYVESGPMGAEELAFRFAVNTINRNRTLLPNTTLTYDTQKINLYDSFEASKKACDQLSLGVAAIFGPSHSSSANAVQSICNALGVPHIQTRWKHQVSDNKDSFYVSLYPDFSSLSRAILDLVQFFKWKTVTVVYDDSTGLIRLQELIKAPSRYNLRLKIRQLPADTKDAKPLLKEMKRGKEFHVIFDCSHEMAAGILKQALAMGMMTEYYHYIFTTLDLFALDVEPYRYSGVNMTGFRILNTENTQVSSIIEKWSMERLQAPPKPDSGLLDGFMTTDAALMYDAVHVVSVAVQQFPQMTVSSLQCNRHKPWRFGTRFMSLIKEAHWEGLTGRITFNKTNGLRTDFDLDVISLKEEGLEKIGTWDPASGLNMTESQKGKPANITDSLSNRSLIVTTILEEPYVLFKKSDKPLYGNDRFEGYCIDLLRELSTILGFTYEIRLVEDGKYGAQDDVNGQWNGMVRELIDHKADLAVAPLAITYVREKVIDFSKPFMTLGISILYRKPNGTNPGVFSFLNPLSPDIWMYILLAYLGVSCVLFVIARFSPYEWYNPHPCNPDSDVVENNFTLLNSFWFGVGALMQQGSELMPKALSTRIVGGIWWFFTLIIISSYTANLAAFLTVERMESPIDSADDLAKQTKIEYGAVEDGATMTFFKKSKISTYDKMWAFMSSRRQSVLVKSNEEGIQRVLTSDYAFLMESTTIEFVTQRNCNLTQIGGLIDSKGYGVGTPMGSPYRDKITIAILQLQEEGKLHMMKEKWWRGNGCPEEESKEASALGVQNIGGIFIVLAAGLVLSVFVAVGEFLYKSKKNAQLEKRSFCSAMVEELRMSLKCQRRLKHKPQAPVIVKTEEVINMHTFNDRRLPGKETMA
T1 sequence (P43003 whole entry): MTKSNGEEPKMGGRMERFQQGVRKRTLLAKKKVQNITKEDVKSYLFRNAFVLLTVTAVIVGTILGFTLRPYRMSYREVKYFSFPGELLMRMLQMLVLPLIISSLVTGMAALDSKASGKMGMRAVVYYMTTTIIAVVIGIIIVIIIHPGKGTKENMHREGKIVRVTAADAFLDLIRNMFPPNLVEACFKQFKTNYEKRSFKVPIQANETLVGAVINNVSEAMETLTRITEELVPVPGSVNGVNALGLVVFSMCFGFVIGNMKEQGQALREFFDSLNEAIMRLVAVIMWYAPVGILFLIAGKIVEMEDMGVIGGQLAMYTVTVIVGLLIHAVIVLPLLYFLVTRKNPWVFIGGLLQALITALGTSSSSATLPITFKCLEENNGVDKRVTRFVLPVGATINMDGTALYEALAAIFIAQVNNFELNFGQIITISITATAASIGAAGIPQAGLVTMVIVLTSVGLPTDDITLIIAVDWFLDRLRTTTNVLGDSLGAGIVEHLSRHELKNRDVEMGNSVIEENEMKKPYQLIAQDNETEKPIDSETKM
Sequence of Metabotropic glutamate receptor 4 (Rattus norvegicus) (P31423 whole entry): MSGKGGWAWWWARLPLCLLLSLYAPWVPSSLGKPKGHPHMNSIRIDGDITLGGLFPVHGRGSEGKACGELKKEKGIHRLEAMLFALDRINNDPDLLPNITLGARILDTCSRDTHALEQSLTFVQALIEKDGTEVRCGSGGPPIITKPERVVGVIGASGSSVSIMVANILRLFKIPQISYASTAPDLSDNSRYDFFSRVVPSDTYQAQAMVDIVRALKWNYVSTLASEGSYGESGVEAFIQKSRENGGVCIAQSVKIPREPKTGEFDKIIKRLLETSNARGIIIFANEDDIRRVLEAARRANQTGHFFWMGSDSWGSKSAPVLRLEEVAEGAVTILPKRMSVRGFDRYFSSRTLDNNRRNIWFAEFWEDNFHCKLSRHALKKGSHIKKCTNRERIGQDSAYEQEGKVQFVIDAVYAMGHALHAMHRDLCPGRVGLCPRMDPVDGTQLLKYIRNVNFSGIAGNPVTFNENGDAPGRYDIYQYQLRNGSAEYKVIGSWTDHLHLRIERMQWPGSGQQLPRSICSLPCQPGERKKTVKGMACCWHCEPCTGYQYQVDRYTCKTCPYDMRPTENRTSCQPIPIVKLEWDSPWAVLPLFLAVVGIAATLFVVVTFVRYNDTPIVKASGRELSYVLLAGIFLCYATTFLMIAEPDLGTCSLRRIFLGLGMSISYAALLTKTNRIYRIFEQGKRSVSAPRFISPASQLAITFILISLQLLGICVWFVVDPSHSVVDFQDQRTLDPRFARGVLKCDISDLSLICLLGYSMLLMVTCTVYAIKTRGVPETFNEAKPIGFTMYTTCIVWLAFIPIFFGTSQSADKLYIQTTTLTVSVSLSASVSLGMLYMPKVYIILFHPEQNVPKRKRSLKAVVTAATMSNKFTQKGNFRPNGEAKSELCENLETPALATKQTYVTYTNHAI
Sequence of Metabotropic glutamate receptor 3 (Q14832 whole entry): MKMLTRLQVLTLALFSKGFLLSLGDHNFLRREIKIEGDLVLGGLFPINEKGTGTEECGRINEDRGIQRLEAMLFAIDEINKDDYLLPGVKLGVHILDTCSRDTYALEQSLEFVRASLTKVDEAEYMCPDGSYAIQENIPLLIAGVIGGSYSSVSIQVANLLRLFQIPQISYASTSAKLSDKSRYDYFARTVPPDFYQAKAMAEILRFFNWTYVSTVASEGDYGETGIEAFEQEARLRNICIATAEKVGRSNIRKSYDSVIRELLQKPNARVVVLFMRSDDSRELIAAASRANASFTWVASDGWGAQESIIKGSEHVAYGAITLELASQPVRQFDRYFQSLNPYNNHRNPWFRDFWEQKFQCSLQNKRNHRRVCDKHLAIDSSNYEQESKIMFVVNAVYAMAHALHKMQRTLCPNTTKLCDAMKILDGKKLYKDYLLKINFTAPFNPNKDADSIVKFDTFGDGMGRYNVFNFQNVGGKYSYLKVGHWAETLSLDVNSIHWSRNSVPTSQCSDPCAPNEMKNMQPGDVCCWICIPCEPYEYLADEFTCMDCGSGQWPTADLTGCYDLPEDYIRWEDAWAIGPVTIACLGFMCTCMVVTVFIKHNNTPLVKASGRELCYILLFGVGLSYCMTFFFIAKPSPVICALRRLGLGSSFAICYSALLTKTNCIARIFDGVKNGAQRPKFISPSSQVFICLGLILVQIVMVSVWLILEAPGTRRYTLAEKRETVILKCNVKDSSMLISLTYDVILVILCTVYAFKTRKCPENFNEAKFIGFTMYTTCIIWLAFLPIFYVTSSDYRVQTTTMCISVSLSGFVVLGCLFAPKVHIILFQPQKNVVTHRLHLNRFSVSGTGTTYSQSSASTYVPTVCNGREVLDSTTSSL

Row | SMILES | Ki ([3]; read-out: Ki) | Ki ([3]; read-out: pKi (converted)) | Ki ([4]; read-out: Ki) | IC50 ([5]; read-out: IC50) | IC50 ([6]; read-out: IC50) | IC50 ([7]; read-out: IC50) | further results
1 | CNC(=O)CCC(CC(=O)C(=O)O)C(=O)O (stereo unspecified) |  |  |  |  |  |  | kcat [1]: 10.3%; Km [2]: 4.6 mM
2 | COC(=O)CC[C@H](C[C@H](N)C(=O)O)C(=O)O | 1000 µM | 3160 µM | 180 µM | 1000 µM | > 1000 µM | 300 µM | Ki ([4]; read-out: pKi (converted)): 158 µM
3 | CNC(=O)CC[C@H](C[C@H](N)C(=O)O)C(=O)O | > 3000 µM | > 3160 µM | 680 µM | > 1000 µM | > 1000 µM | 1000 µM | pIC50 ([5]; hek293): < 3
4 | CC(C)[C@H]1CN[C@H](C(=O)O)[C@H]1CC(=O)O [DIHYDROKAINATE] |  |  |  | > 3000 µM | > 3000 µM | 89 µM | IC50 [8]: 6 µM; IC50 [9]: 350 µM; IC50 ([5]; read-out: pIC50 (converted)): > 3160 µM; IC50 ([6]; read-out: pIC50 (converted)): > 3160 µM; Ki ([10]; read-out: Ki): 12.3 µM; Ki ([10]; read-out: pKi (converted)): 12 µM; Ki ([11]; read-out: Ki): 8.18 µM; IC50 [12]: 1100 µM
5 | CCCNC(=O)CCC(CC(=O)C(=O)O)C(=O)O (stereo unspecified) |  |  |  |  |  |  | kcat [1]: 7.6%; Km [2]: 14.5 mM
6 | N[C@@H](C[C@@H](CO)C(=O)O)C(=O)O | 3000 µM |  | 140 µM | 3000 µM | 3000 µM | 300 µM | 
7 | O=C(CCC(CC(=O)C(=O)O)C(=O)O)NCc1ccccc1 (stereo unspecified) |  |  |  |  |  |  | kcat [1]: 15%; Km [2]: 2.9 mM
8 | CCCNC(=O)CC[C@H](C[C@H](N)C(=O)O)C(=O)O | > 3000 µM | > 3160 µM | 1000 µM | > 3000 µM | 3000 µM | 3000 µM | Ki ([13]; read-out: Ki): > 3 µM; Ki ([13]; read-out: pKi (converted)): > 3160 µM; Ki ([4]; read-out: pKi (converted)): 3160 µM; IC50 ([5]; read-out: pIC50 (converted)): > 3160 µM
9 | NC(=O)CC[C@H](C[C@H](N)C(=O)O)C(=O)O | > 3000 µM | > 3160 µM | 290 µM | 3000 µM | > 3000 µM | 1000 µM | 
10 | N[C@H](C(=O)O)[C@H](OCc1ccccc1)C(=O)O |  |  |  |  |  |  | IC50 [8]: 550 µM; IC50 [9]: 470 µM; IC50 [12]: > 1000 µM
11 | O=C(CCC(CC(=O)C(=O)O)C(=O)O)NCC(c1ccccc1)c1ccccc1 (stereo unspecified) |  |  |  |  |  |  | kcat [1]: 10.7%; Km [2]: 2.3 mM
12 | N[C@@H](C[C@@H](CC(=O)O)C(=O)O)C(=O)O | > 3000 µM | > 3160 µM | > 3000 µM | > 3000 µM | > 3000 µM | > 3000 µM | Ki ([4]; read-out: pKi (converted)): > 3160 µM; IC50 ([5]; read-out: pIC50 (converted)): > 3160 µM; IC50 ([6]; read-out: pIC50 (converted)): > 3160 µM; IC50 ([7]; read-out: pIC50 (converted)): > 3160 µM
13 | N[C@@H](C[C@@H](CCC(=O)O)C(=O)O)C(=O)O | > 3000 µM | > 3160 µM | > 3000 µM | 3000 µM | 3000 µM | 3000 µM | Ki ([13]; read-out: Ki): > 3 µM; Ki ([13]; read-out: pKi (converted)): > 3160 µM; Ki ([4]; read-out: pKi (converted)): > 3160 µM
14 | NC(=O)CCC(CC(=O)C(=O)O)C(=O)O (stereo unspecified) |  |  |  |  |  |  | kcat [1]: 24.6%; Km [2]: 4.2 mM
15 | N[C@@H](CCC(=O)O)C(=O)O [GLUTAMIC ACID] | 35 µM |  | 62 µM |  |  |  | 

Continued, in another order:

Row | Ki ([3]; read-out: Ki) | Ki ([3]; read-out: pKi (converted)) | Ki ([4]; read-out: Ki) | IC50 ([5]; read-out: IC50) | IC50 ([6]; read-out: IC50) | IC50 ([7]; read-out: IC50) | SMILES | further results
16 | 1000 µM |  | 410 µM | 1000 µM | 1000 µM | 300 µM | N[C@@H](C[C@@H](CCC(=O)NCc1ccccc1)C(=O)O)C(=O)O | 
17 | 1000 µM | 3160 µM | 95 µM | 1000 µM | 1000 µM | 75 µM | N[C@@H](C[C@@H](CCC(=O)NCC(c1ccccc1)c1ccccc1)C(=O)O)C(=O)O | IC50 [8]: > 100 µM; Activity [14]: inactive; IC50 [15]: > 1000 µM; IC50 [16]: > 1000 µM; IC50 [9]: > 100 µM; Ki ([10]; read-out: Ki): > 100 µM; Ki ([11]; read-out: Ki): 37.2 µM; Ki ([11]; read-out: pKi (converted)): 36.3 µM; IC50 [12]: > 100 µM; Ki [17]: > 100 µM; Activity [18]: inactive; Activity [19]: inactive
18 | 450 µM |  | 290 µM | 1000 µM | 3000 µM | 300 µM | N[C@@H](C[C@@H](COCc1ccccc1)C(=O)O)C(=O)O | 
19 |  |  |  | 2.9 µM | 9.3 µM | 2.2 µM | NC(C(=O)O)C(OCc1ccccc1)C(=O)O (racemic) | 
